Activity calls are given as the source filed them. The rule behind the calls is not given here.
Legend:
Mus musculus [1] = test: Antihypersensitivity against TNCB-induced contact hypersensitivity in BALB/c mouse ear assessed as inhibition of edema at 0.5 mg/ear applied […] after 30 mins, 24 hrs and 48 hrs of TNCB challenge measured after 24 hrs relative to control; type: functional
How it was run: (§1)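 Female BALB/c mice (7–9 weeks) challenged on each ear with 10 μL 1% TNCB in acetone six days after sensitization. Compounds given at 0.5 mg/ear in EtOH–H2O 8:2 at 30 min, 24 h and 48 h. Ear thickness measured by micrometer at 24 and 72 h. Edema is inflamed minus naive thickness; inhibition versus control. Dunnett's test.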

Mus musculus [2] = test: Antihypersensitivity against TNCB-induced contact hypersensitivity in BALB/c mouse ear assessed as inhibition of edema at 0.5 mg/ear applied tropically after 30 mins, 24 hrs and 48 hrs of TNCB challenge measured after 72 hrs relative to control; type: functional; how it was run: as §1
Mus musculus [3] = test: Antihypersensitivity activity against TNCB-induced atopic dermatitis in BALB/c mouse ear assessed as inhibition of ear thickness at 0.5 mg/ear applied topically three times per week 30 min TNCB post challenge measured on day 11 onwards; type: functional
How it was run: (§2)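 BALB/c mice sensitized with 10 μL 0.3% TNCB in acetone on both inner ears at day −7, then re-challenged at the same site three times per week over days 0–21. Ear thickness measured by digital micrometer. Edema is the difference between naive and inflamed ear thickness. Inhibition calculated relative to the control group.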

Mus musculus [4] = species: Mus musculus; test: Antihypersensitivity activity against TNCB-induced acute contact hypersensitivity in BALB/c mouse ear assessed as inhibition of neutrophil infiltration by measuring MPO activity at 0.5 mg/ear measured after 72 hrs relative to control; type: functional
How it was run: (§3)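 Female BALB/c mice were challenged on both ears with 10 μL 1% TNCB in acetone. Test compounds (0.5 mg/ear in EtOH–H2O 8:2) or dexamethasone (0.025 mg/ear in acetone) were applied topically at 30 min, 24 h and 48 h. Ear tissue was taken at 24 or 72 h and homogenized in phosphate buffer with 0.5% HTAB. MPO was read by TMB/H2O2, 3 min at 37 °C, A630. n ≥5 ear samples.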

Mus musculus [5] = species: Mus musculus; test: Antihypersensitivity activity against TNCB-induced contact hypersensitivity in BALB/c mouse ear assessed as decrease IL1-beta levels at 0.5 mg/ear measured at 24 hrs by ELISA relative to control; type: functional
How it was run: (§4)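 Acute CHS: female BALB/c mice challenged with 1% TNCB (10 μL/ear). Topical treatment at 30 min, 24 h and 48 h: compounds 0.5 mg/ear, dexamethasone 0.025 mg/ear. Ears collected at 24 and 72 h and homogenized. Cytokines measured by ELISA in triplicate and expressed as pg/mL. n ≥4 animals; Dunnett's test versus control.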

Mus musculus [6] = species: Mus musculus; test: Antihypersensitivity activity against TNCB-induced contact hypersensitivity in BALB/c mouse ear assessed as decrease IL1-beta levels at 0.5 mg/ear measured at 72 hrs by ELISA relative to control; type: functional; how it was run: as §4
Mus musculus [7] = species: Mus musculus; test: Antihypersensitivity activity against TNCB-induced contact hypersensitivity in BALB/c mouse ear assessed as decrease IL2 levels at 0.5 mg/ear measured after 72 hrs by ELISA relative to 24 hrs; type: functional; how it was run: as §4
Mus musculus [8] = species: Mus musculus; test: Antihypersensitivity activity against TNCB-induced contact hypersensitivity in BALB/c mouse ear assessed as decrease IL4 levels at 0.5 mg/ear measured after 24 to 72 hrs by ELISA; type: functional, organism-based; how it was run: as §4
RAW264.7 [9] = test: Antiinflammatory activity in mouse RAW264.7 cells assessed as inhibition of LPS-induced MMP9 expression by Western blotting; type: functional, cell-based
How it was run: (§5)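 RAW 264.7 cells were plated at 2×10^5 cells/mL and switched to DMEM with 0.5% FBS when subconfluent. They were pretreated 1 h with compound (25, 50, 100 μM) or PBS vehicle, then given LPS 1 μg/mL. Cells were lysed after 24 h. MMP-9 was measured by Western blot, normalized to β-actin, with % inhibition versus control. Three experiments.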

RAW264.7 [10] = test: Antiinflammatory activity in mouse RAW264.7 cells assessed as inhibition of LPS-induced MMP9 expression at 25 uM by Western blotting relative to control; type: functional; how it was run: as §5
RAW264.7 [11] = test: Antiinflammatory activity in mouse RAW264.7 cells assessed as inhibition of LPS-induced MMP9 expression at 50 uM by Western blotting relative to control; type: functional; how it was run: as §5
RAW264.7 [12] = test: Antiinflammatory activity in mouse RAW264.7 cells assessed as inhibition of LPS-induced MMP9 expression at 100 uM by Western blotting relative to control; type: functional; how it was run: as §5
Mus musculus [13] = species: Mus musculus; test: Antihypersensitivity activity against TNCB-induced contact hypersensitivity in BALB/c mouse ear assessed as decrease TNFalpha levels at 0.5 mg/ear measured at 24 hrs by ELISA relative to control; type: functional; how it was run: as §4
Mus musculus [14] = species: Mus musculus; test: Antihypersensitivity activity against TNCB-induced contact hypersensitivity in BALB/c mouse ear assessed as decreased COX2 expression at 0.5 mg/ear after at 24 hrs by Western blotting relative to control; type: functional
Mus musculus [15] = species: Mus musculus; test: Antihypersensitivity activity against TNCB-induced contact hypersensitivity in BALB/c mouse ear assessed as decreased COX2 expression at 0.5 mg/ear after at 72 hrs by Western blotting relative to control; type: functional
Mus musculus [16] = species: Mus musculus; test: Antihypersensitivity activity against TNCB-induced contact hypersensitivity in BALB/c mouse ear assessed as inhibition of MMP9 production at 0.5 mg/ear measured at 24 hrs by Western blot analysis relative to control; type: functional
Mus musculus [17] = test: Antihypersensitivity activity against TNCB-induced atopic dermatitis in BALB/c mouse ear assessed as inhibition of ear thickness at 0.5 mg/ear applied topically three times per week 30 min TNCB post challenge measured on day 7 onwards; type: functional; how it was run: as §2
Mus musculus [18] = species: Mus musculus; test: Antihypersensitivity activity against TNCB-induced acute contact hypersensitivity in BALB/c mouse ear assessed as inhibition of neutrophil infiltration by measuring MPO activity at 0.5 mg/ear measured after 24 hrs relative to control; type: functional; how it was run: as §3
Mus musculus [19] = species: Mus musculus; test: Antihypersensitivity activity against TNCB-induced acute contact hypersensitivity in BALB/c mouse ear assessed as inhibition of neutrophil infiltration by measuring MPO activity at 0.5 mg/ear measured after 22 days of repeated application of TNCB relative to control; type: functional
How it was run: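 Repeated-challenge protocol in BALB/c mice: sensitized with 10 μL 0.3% TNCB in acetone on both inner ears at day −7, then 0.3% TNCB three times weekly over days 0–21. Ears were excised on day 22 and homogenized in 0.5% HTAB phosphate buffer. MPO was read by TMB/H2O2, 3 min at 37 °C, A630. n ≥5 ear samples.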

[20] = Inhibition of NF-kappaB activation
Mus musculus [21] = test: Antihypersensitivity against TNCB-induced contact hypersensitivity in BALB/c mouse ear assessed as inhibition of edema at 0.025 mg/ear applied […] after 30 mins, 24 hrs and 48 hrs of TNCB challenge measured after 24 hrs relative to control; type: functional
How it was run: (§6)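 Female BALB/c mice, 7–9 weeks old, were challenged with 10 μL 1% TNCB in acetone per ear. Dexamethasone (20 μL, in acetone) was applied topically to both ears at 30 min, 24 h and 48 h after challenge. Thickness was taken by digital micrometer at 24 h or 72 h; edema is inflamed minus naive ear, with inhibition relative to control. Reported as mean ± SEM, ≥6 animals, Dunnett's test.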

Mus musculus [22] = test: Antihypersensitivity against TNCB-induced contact hypersensitivity in BALB/c mouse ear assessed as inhibition of edema at 0.025 mg/ear applied […] after 30 mins, 24 hrs and 48 hrs of TNCB challenge measured after 72 hrs relative to control; type: functional; how it was run: as §6
Mus musculus [23] = test: Antihypersensitivity activity against TNCB-induced atopic dermatitis in BALB/c mouse ear assessed as inhibition of ear thickness at 0.025 mg/ear applied topically three times per week 30 min TNCB post challenge measured up to 25 days; type: functional, organism-based; details: in the assay text read “up to 21 days” for “up to 25 days”; how it was run: as §2
Mus musculus [24] = species: Mus musculus; test: Antihypersensitivity activity against TNCB-induced acute contact hypersensitivity in BALB/c mouse ear assessed as inhibition of neutrophil infiltration by measuring MPO activity at 0.025 mg/ear measured after 24 to 72 hrs relative to control; type: functional; how it was run: as §3
Mus musculus [25] = species: Mus musculus; test: Antihypersensitivity activity against TNCB-induced acute contact hypersensitivity in BALB/c mouse ear assessed as inhibition of neutrophil infiltration by measuring MPO activity at 0.025 mg/ear measured after 22 days of repeated application of TNCB relative to control; type: functional
How it was run: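 Female BALB/c mice were sensitized with 10 μL 0.3% TNCB in acetone on both inner ear surfaces, then painted with 0.3% TNCB three times weekly through days 0–21. On day 22 ears were homogenized in 50 mM PBS with 0.5% HTAB. Supernatant was read with H2O2 and tetramethylbenzidine, 3 min at 37 °C, acid-stopped, A630. Reported as mean ± SEM of ≥5 ear samples.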

Mus musculus [26] = species: Mus musculus; test: Antihypersensitivity activity against TNCB-induced contact hypersensitivity in BALB/c mouse ear assessed as decrease cytokines levels at 0.025 mg/ear measured at 24 hrs by ELISA relative to control; type: functional; how it was run: as §4
Mus musculus [27] = species: Mus musculus; test: Antihypersensitivity activity against TNCB-induced contact hypersensitivity in BALB/c mouse ear assessed as decreased COX2 expression at 0.025 mg/ear after at 24 hrs by Western blotting relative to control; type: functional
Mus musculus [28] = species: Mus musculus; test: Antihypersensitivity activity against TNCB-induced contact hypersensitivity in BALB/c mouse ear assessed as decreased COX2 expression at 0.025 mg/ear after at 72 hrs by Western blotting relative to control; type: functional
Mus musculus [29] = species: Mus musculus; test: Antihypersensitivity activity against TNCB-induced contact hypersensitivity in BALB/c mouse ear assessed as inhibition of MMP9 production at 0.025 mg/ear measured at 72 hrs by Western blot analysis relative to control; type: functional
Mus musculus [30] = species: Mus musculus; test: Antihypersensitivity activity against TNCB-induced contact hypersensitivity in BALB/c mouse ear assessed as inhibition of MMP9 production at 0.025 mg/ear measured at 24 hrs by ELISA relative to control

Structure (SMILES) | inhibition (INH) (Mus musculus [1]) [%] | inhibition (INH) (Mus musculus [5]) [%] | inhibition (INH) (Mus musculus [6]) [%] | fold change (FC) (Mus musculus [7]) | inhibition (Mus musculus [8]) | inhibition (RAW264.7 [9]) | inhibition at 25 µM (RAW264.7 [10]) [%] | inhibition at 50 µM (RAW264.7 [11]) [%] | inhibition at 100 µM (RAW264.7 [12]) [%] | inhibition (INH) (Mus musculus [13]) [%] | inhibition (INH) (Mus musculus [14]) [%] | inhibition (INH) (Mus musculus [15]) [%] | inhibition (INH) (Mus musculus [16]) [%] | other results
CC(C)=CCc1cc(O)ccc1O[C@@H]1O[C@H](CO)[C@@H](O)[C@H](O)[C@H]1O | 53 | >50 | 60 | 2 | inactive | Dose-dependent effect | 10 | 72 | 86 |  |  |  |  | inhibition (INH) (Mus musculus [2]): 50%; inhibition (INH) (Mus musculus [3]): 30%; inhibition (INH) (Mus musculus [4]): 43%
COC(=O)[C@]1(O)C[C@@H](OC(=O)/C=C/c2ccc(O)c(O)c2)[C@@H](O)[C@H](OC(=O)/C=C/c2ccc(O)c(O)c2)C1 | 45 | >50 | 60 | 2 | inactive | Dose-dependent effect | 26 | 85 | 90 | 39 | 49 | 29 | 41 | 
O=C(/C=C/c1ccc(O)c(O)c1)O[C@@H]1C[C@](O)(C(=O)O)C[C@@H](OC(=O)/C=C/c2ccc(O)c(O)c2)[C@H]1O (relative stereo) | 50 | >50 |  | 2 | inactive | Dose-dependent effect | 20 | 42 | 97 | 53 | 44 | 20 | 66 | inhibition (INH) (Mus musculus [17]): > 40%; inhibition (INH) (Mus musculus [18]): 20%; inhibition (INH) (Mus musculus [19]): 44%; inhibition [20]: Active
C[C@@H]1C[C@H]2[C@@H]3CCC4=CC(=O)C=C[C@]4(C)[C@@]3(F)[C@@H](O)C[C@]2(C)[C@@]1(O)C(=O)CO [DEXAMETHASONE] |  |  |  |  |  |  |  |  |  |  |  |  |  | inhibition (INH) (Mus musculus [21]): 78%; inhibition (INH) (Mus musculus [22]): 83%; inhibition (Mus musculus [23]): Active; inhibition (INH) (Mus musculus [24]): 65%; inhibition (INH) (Mus musculus [25]): 78%; inhibition (INH) (Mus musculus [26]): 50%; inhibition (INH) (Mus musculus [27]): 48%; inhibition (INH) (Mus musculus [28]): 43%; inhibition (INH) (Mus musculus [29]): 69%; inhibition (INH) (Mus musculus [30]): 81%
O=C(O[C@@H]1Cc2c(O)cc(O)cc2O[C@@H]1c1cc(O)c(O)c(O)c1)c1cc(O)c(O)c(O)c1 [EPIGALOCATECHIN GALLATE] |  |  |  |  |  |  | 70 | 75 | 90 |  |  |  |  | 

Reference: ChEMBL document CHEMBL1938323, “Phenolic substances from Phagnalon rupestre protect against 2,4,6-trinitrochlorobenzene-induced contact hypersensitivity” (2011)
